ALR inh: inhibitors of human sulfhydryl oxidase ALR | actives 3.8% (n = 290,000) | purified ALR, DTT oxidation, H2O2 HRP-luminol luminescence | inhibition, % (no concentration beside the values);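 active = mean replicate inhibition above about 79%, with every replicate also reaching it, limit read from the data; inconclusive = only one of the two criteria met; inactive = mean below limit and not every replicate reaching it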
Target sequence (P55789 whole entry, looked up): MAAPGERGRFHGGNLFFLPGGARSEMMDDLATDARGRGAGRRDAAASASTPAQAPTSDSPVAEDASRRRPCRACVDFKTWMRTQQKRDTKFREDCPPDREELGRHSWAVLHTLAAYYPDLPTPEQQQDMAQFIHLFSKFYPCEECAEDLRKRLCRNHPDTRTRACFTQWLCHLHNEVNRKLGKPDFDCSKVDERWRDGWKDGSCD
EBNA-1 inh: blocks EBNA-1 binding to DNA; inhibition, % at 14.8 µM; AID 1950; actives 0.34% (n = 300,000); EBNA-1 DNA binding, fluorescence polarization; in the data active = inhibition above about 28%
NS3 helicase inh: HCV NS3 helicase inhibition; NS3 helicase DNA unwinding, Cy5 molecular beacon fluorescence; inhibition, % at 10.9 µM; actives 0.56% (n = 290,000);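 active = inhibition above the mean of all tested compounds plus 3 SD, set per campaign, cut at about 35% in these data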;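 also: 0% = DMSO wells and 100% = thioflavine S control wells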
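System: NS3 helicase fragment of HCV / Schedule: 1 h at 25 °C / Control set: DMSO alone as 0% and 110 µM thioflavine S as 100% / Reagent: Cy5/quencher beacon DNA duplex and ATP to start / Technique: Cy5 fluorescence / Replication: singlicate / Evaluation: % inhibition of end-to-start signal ratio versus controls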
PfM18AAP inh: blocks P. falciparum M18 aspartyl aminopeptidase | recombinant PfM18AAP, H-Glu-NHMec fluorogenic cleavage | inhibition, % at 7.35 µM | actives 1.2% (n = 290,000) | AID 1822;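 active = inhibition above the campaign mean inhibition over all tested compounds plus 3 SD, cut at about 28% in these data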;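 also: 0% = plate median of test compound wells and 100% = 2 mM ZnCl2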
HCV core dimer: blocks dimerization of HCV core protein | actives 0.33% (n = 300,000) | TR-FRET GST/Flag-core106 dimerization, 1536-well | inhibition, % at 5 µM | AID 1899;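 active = inhibition above the mean of all tested compounds plus 3 SD, set per screening campaign, cut at about 45% in these data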
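System: GST/Flag-tagged HCV core106 proteins. Incubation: compound-protein-antibody incubation 4 h at 22.5 °C. Technique: HTRF with 340 nm excitation, 617/671 nm emission. Medium: KF-containing HEPES buffer, pH 7.45, DTT, CHAPS, BSA. Read-out: inhibition (%) from 671 over 617 nm ratio. Also added: Eu(K)-anti-GST 90 ng/mL plus XL665-anti-Flag 1 µg/mL.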
ZTA DNA inh: blocks Epstein-Barr virus ZTA, an EBNA-1 counter-screen; P03206; ZTA-DNA binding, fluorescence polarization; inhibition, % at 11 µM; actives 0.15% (n = 320,000); AID 2234; in the data active = inhibition above about 33%
Target sequence (P03206 whole entry, looked up): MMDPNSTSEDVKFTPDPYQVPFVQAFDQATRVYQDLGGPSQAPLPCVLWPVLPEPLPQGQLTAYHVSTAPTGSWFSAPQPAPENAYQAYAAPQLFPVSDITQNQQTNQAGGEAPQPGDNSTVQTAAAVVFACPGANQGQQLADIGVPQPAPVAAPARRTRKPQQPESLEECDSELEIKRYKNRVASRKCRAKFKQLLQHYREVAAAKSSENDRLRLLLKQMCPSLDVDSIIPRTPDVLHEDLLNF
* marks the source's active call; other numbers are inactive results; u = inconclusive; x = no result given. This is a sample that favours compounds with a hit; in the whole collection about 5.2% have one here.

SMILES	ALR inh	EBNA-1 inh	NS3 helicase inh	PfM18AAP inh	HCV core dimer	ZTA DNA inh
COc1cc2oc(-c3ccc(O)cc3)cc(=O)c2c(O)c1OC	98*	-8	x	x	0	0
O=C(NCc1cccnc1)Nc1ccc(Cl)cc1	-6	0	-6	5	-2	5
CC(NC(=O)c1ccc(F)cc1)C(c1cccs1)N1CCN(C)CC1 (stereo not drawn)	3	5	4	2	-5	2
Cc1c(Cl)cccc1NC(=O)CC1Oc2ccccc2NC1=O (stereo not drawn)	-3	-1	-10	-6	1	-7
Cc1ccc(-c2nc(CS(=O)(=O)CC(=O)N3CCCCCC3)c(C)o2)cc1	95*	1	15	0	3	-4
Cc1ccc(S(=O)(=O)N2CCN(S(=O)(=O)N3CCC(C)CC3)CC2)c(C)c1	2	-3	6	0	4	-2
O=C(CNCC1CCCCC1)Nc1ccc(N2CCCCC2)cc1	98*	3	3	6	-2	-1
C/C(=N/Nc1ncc(C(F)(F)F)cc1Cl)c1ccncc1	1	-11	14	16	-1	8
CCOC(=O)c1c(C)n(C(=O)c2ccco2)c(=O)n1C(=O)c1ccco1	97*	-8	-1	6	-7	0
CCOc1ccc(CN2CCN(Cc3cccn3-c3ncccn3)CC2CCO)cc1 (stereo not drawn)	1	-5	-7	-3	0	-17
O=C(O)c1cc(S(=O)(=O)Nc2ccc(N3CCCCC3)cc2)ccc1Cl	98*	-2	7	13	-1	-3
COc1cc([N+](=O)[O-])ccc1NC(=O)CSc1n[nH]c(C(C)C)n1	-11	7	-5	0	2	0
NC(=S)Nc1nc2ccccc2s1	94*	6	-8	18	3	26
c1ccc(-n2ncc3c2ncn2nc(-c4ccco4)nc32)cc1	19	-2	3	-2	52*	-11
CCc1ccc(C)c(OC(=O)c2cncc(Br)c2)c1	22	2	0	6	7	-6
Cc1cc(-c2ccccc2)nc2cc(C(=O)NCc3ccco3)nn12	93*	11	-7	8	26	-11
CCS(=O)(=O)c1ccc2oc(Nc3ccc(OC)cc3)nc2c1	23	-4	4	-1	-4	-5
Cc1ccc(Nc2ccc(C(N)=O)cc2[N+](=O)[O-])cc1C	-1	-3	-2	0	2	-4
O=C(O)COc1ccc(Br)cc1/C=N\Nc1ccccn1	9	7	13	7	-9	-13
Cc1ccc(S(=O)(=O)CCC(=O)N(Cc2nnc(-c3ccc(Cl)cc3)o2)C2CC2)cc1	-4	x	x	x	x	7
CCOc1ccc(S(=O)(=O)Nc2nc3ccccc3nc2Nc2ccc(N3CCOCC3)cc2)cc1	93*	9	19	8	3	10
Cc1ccc(/C=C2/SC(=S)N(CC(=O)Nc3ncc(Cc4ccc(C)cc4)s3)C2=O)cc1	4	3	4	2	70*	-8
CCc1nc(N)c(C#N)c(-c2ccc(O)c(OC)c2)c1C	56	-8	-4	1	-31	0
CC(=O)Nc1nnc(CCN2CCCCC2)s1	-28	-4	8	0	-15	14
CN1/C(=C/c2cccc[n+]2CCO)Sc2ccccc21	7	-8	13	-6	-17	-15
SMILES	ALR inh	EBNA-1 inh	NS3 helicase inh	PfM18AAP inh	HCV core dimer	ZTA DNA inh
COc1cc(/C=N/N=C/c2cc(OC)c(O)c(OC)c2)cc(OC)c1O	98*	4	0	30*	-22	4
O=c1[nH]c2ccccc2c(O)c1-[n+]1ccccc1	0	0	-1	1	-3	-25
CC(=O)c1c(C)cc(C)c(CSc2nnc(-c3ccco3)o2)c1C	90*	3	-3	1	0	7
O=C(O)c1cccc(S(=O)(=O)Nc2ccc(O)c(Sc3nc4ccccc4s3)c2)c1	99*	3	12	14	2	-1
CC(=O)c1cccc(NC(=S)NNC(=O)c2ccc(C)c([N+](=O)[O-])c2)c1	63	11	4	-4	8	12
O=C(CSc1n[nH]c(=O)n1C1CC1)NCc1ccccc1	-3	9	-6	-13	-2	-7
CN(Cc1ccco1)S(=O)(=O)c1nnc(NC(=O)c2cccc(Cl)c2)s1	96*	-2	0	-3	16	3
Cc1ccc2cc3c(N)c(C(=O)Nc4c(C)[nH]c(=O)[nH]c4=O)sc3nc2c1	96*	16	7	12	-27	6
COc1ccc(C=NNC(=O)c2cc(C)oc2C)cc1O	99*	x	x	x	x	x
C1=CC2c3ccccc3NC(c3ccncc3)C2C1 (stereo not drawn)	-21	6	13	-10	7	-14
Cc1ccccc1NC(=O)CC(=O)Nc1ccccc1C	3	-3	-11	-9	0	-6
CC(C)n1ncc2c(C(=O)Nc3cccc(C#N)c3)cc(C3CC3)nc21	0	x	x	x	x	5
O=C1CCCc2c1sc1nc3n(c(=O)c21)CCCCC3	-3	-4	6	1	-14	-6
Cc1ccc(/C=C2\SC(=S)N(CC(=O)Nc3ncc(Cc4ccccc4Cl)s3)C2=O)cc1	-5	-23	14	3	32	-1
COc1ccc(C(=O)OCC(=O)c2ccc(C3CCCCC3)cc2)cc1	x	-2	-1	-11	1	-3
Cc1cc(C(=O)OCC(=O)c2ccc(Cl)c([N+](=O)[O-])c2)c2cccc(C)c2n1	-36	0	12	5	46*	6
O=C(c1cc(C2CC2)on1)N1CCN(c2ccccc2)CC1	86*	-21	5	3	-2	-6
O=C(CSc1c2c(nc3ccccc13)CCC2)N1CCCC1	98*	4	-2	11	-3	-5
COc1ccc(-c2csc(Cc3nnc4n3CCCCC4)n2)cc1OC	98*	14	-7	-3	0	0
Cc1cc2c(c(=O)n1CCCn1ccnc1)C(c1ccco1)C(C#N)=C(N)O2 (stereo not drawn)	11	12	7	28*	1	-4
O=C(O)c1ccc(N/N=C/c2ccc(-c3ccccc3)cc2)cc1	x	x	7	-3	x	x
CC(Cn1cncn1)C(=O)N1CCN(S(=O)(=O)c2ccccc2)CC1 (stereo not drawn)	20	-6	-1	5	-11	-15
O=C(CCn1cnc(-c2ccccc2)c1-c1ccccc1)N/N=C/c1ccc(O)cc1	89*	-11	-13	3	2	2
CCOC(=O)C(Cc1ccccc1)C(=O)Nc1ccc(N(CC)CC)cc1 (stereo not drawn)	99*	2	-7	4	1	-2
CCCCC(Sc1nc(N)c(NC(=O)c2ccco2)c(=O)[nH]1)C(=O)O (stereo not drawn)	-51	8	10	11	-11	1
